Test results as given in ChEMBL document CHEMBL1127489, “Synthesis of novel N-phosphonoalkyl dipeptide inhibitors of human collagenase” (J Med Chem, 1994).

molecular target: T1, Interstitial collagenase (Homo sapiens, UniProt P03956); experiment: Inhibition of degradation of radiolabeled rat skin type I collagen by semipurified human lung fibroblast collagenase
T1 sequence (P03956 whole entry): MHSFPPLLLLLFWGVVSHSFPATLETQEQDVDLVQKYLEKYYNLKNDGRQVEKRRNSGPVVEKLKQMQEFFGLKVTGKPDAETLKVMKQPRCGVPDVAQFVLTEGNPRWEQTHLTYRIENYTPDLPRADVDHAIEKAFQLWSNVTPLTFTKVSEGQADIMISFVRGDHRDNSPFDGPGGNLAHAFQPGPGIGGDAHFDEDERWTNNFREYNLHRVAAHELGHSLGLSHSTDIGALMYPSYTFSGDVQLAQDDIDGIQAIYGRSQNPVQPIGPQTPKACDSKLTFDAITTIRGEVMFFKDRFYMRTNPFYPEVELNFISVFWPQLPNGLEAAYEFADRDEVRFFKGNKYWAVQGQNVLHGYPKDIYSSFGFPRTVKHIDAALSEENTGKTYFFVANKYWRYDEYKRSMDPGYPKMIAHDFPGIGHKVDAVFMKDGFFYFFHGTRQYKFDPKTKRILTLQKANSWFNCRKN
Procedure, shortened: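 Collagenase from WI-38 human lung fibroblast culture supernatants, trypsin-activated and semipurified. Substrate was 3H- or 14C-acetylated rat skin type I collagen, 100 μg/tube, added at 4 °C. Enzyme amount set to degrade 70% of collagen. Compounds were dissolved in MeOH by sonication and serially diluted. Incubation ran 1000 min at 37 °C, then centrifugation at 4 °C. Supernatant soluble peptides were scintillation counted.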

Row | Structure (SMILES) | IC50 [nM]
1 | CC[C@H](N[C@@H](CC(C)C)C(=O)N[C@@H](CCCNC(=N)N)C(=O)NC)P(=O)(O)O | 290
2 | CNC(=O)[C@H](Cc1ccc(OC)cc1)NC(=O)[C@H](CC(C)C)N[C@H](C)P(=O)(O)O | 260
3 | CNC(=O)[C@H](Cc1ccc(OC)cc1)NC(=O)C(CC(C)C)NC(CC(C)C)P(=O)(O)O (stereo not given in full) | 2900
4 | CC[C@H](N[C@@H](CC(C)C)C(=O)N[C@@H](Cn1cccn1)C(=O)NC)P(=O)(O)O | 760
5 | CCC(NC(CC(C)C)C(=O)N[C@@H](Cc1ccc(OC)cc1)C(=O)NC)[PH](=O)O (stereo not given in full) | > 100000
6 | CNC(=O)[C@H](Cc1ccc(OC)cc1)NC(=O)[C@H](CC(C)C)N[C@@H](CCNC(=O)OCc1ccccc1)C(=O)O | 350
7 | CNC(=O)[C@H](Cc1ccc(OC)cc1)NC(=O)[C@H](CC(C)C)N[C@@H](C)P(=O)(O)O | 520
8 | CNC(=O)[C@H](Cc1ccccc1)NC(=O)[C@H](CC(C)C)N[C@H](CCc1ccccc1)P(=O)(O)O | 1820
9 | CNC(=O)CP(=O)(O)C[C@@H](CC(C)C)C(=O)N[C@@H](Cc1ccc(OC)cc1)C(=O)NC | 37000
10 | CC[C@@H](N[C@@H](CC(C)C)C(=O)N[C@@H](Cc1ccc(OC)cc1)C(=O)NC)P(=O)(O)O | 300
11 | CC[C@H](N[C@@H](CC(C)C)C(=O)N[C@@H](Cc1nc2ccccc2[nH]1)C(=O)NC)P(=O)(O)O | 150
12 | CNC(=O)[C@H](Cc1ccccc1)NC(=O)[C@H](CC(C)C)N[C@@H](CCc1ccccc1)P(=O)(O)O | 400
13 | CC[C@H](N[C@@H](CC(C)C)C(=O)N[C@@H](Cc1ccc(OC)cc1)C(=O)NC)P(=O)(O)O | 470
14 | CC[C@@H](N[C@@H](CC(C)C)C(=O)N[C@@H](CCCCN)C(=O)NC)P(=O)(O)O | 740
15 | CNC(=O)[C@H](Cc1ccc(OC)cc1)NC(=O)C(CC(C)C)NC(C(C)C)P(=O)(O)O (stereo not given in full) | 2900
16 | CNC(=O)[C@H](Cc1ccc(OC)cc1)NC(=O)[C@H](CC(C)C)N[C@H](C)C(=O)O | > 10000
17 | CC[C@H](N[C@@H](CC(C)C)C(=O)N[C@@H](CCCN(C)C)C(=O)NC)P(=O)(O)O | 490
18 | CC[C@H](N[C@@H](CC(C)C)C(=O)N[C@@H](Cc1c[nH]c2ccccc12)C(=O)NC)P(=O)(O)O | 50
19 | CC[C@@H](N[C@H](CC(C)C)C(=O)N[C@@H](Cc1ccc(OC)cc1)C(=O)NC)P(=O)(O)O | 39300

Second part, the compound after the results:

Row | IC50 [nM] | Structure (SMILES)
20 | 4320 | CC[C@H](N[C@@H](CC(C)C)C(=O)N[C@@H](CCCCN)C(=O)NC)P(=O)(O)O
21 | > 10000 | CC[C@H](N[C@H](CC(C)C)C(=O)N[C@@H](Cc1ccccc1)C(=O)NC)P(=O)(O)O
22 | 15600 | CC[C@H](N[C@H](CC(C)C)C(=O)N[C@@H](Cc1ccc(OC)cc1)C(=O)NC)P(=O)(O)O
23 | 240 | CC[C@@H](N[C@@H](CC(C)C)C(=O)N[C@@H](Cc1ccccc1)C(=O)NC)P(=O)(O)O
24 | > 10000 | CC[C@@H](N[C@H](CC(C)C)C(=O)N[C@@H](Cc1ccccc1)C(=O)NC)P(=O)(O)O
25 | 15700 | CCCC(NC(CC(C)C)C(=O)N[C@@H](Cc1ccc(OC)cc1)C(=O)NC)P(=O)(O)O (stereo not given in full)
26 | 41200 | CCCCC(NC(CC(C)C)C(=O)N[C@@H](Cc1ccc(OC)cc1)C(=O)NC)P(=O)(O)O (stereo not given in full)
27 | > 100000 | CNC(=O)[C@H](Cc1ccc(OC)cc1)NC(=O)C(CC(C)C)NC(C)P(C)(=O)O (stereo not given in full)
28 | 1360 | CC[C@H](N[C@@H](CC(C)C)C(=O)N[C@@H](CC(=O)NCCN1CCCC1)C(=O)NC)P(=O)(O)O
29 | 230 | CC[C@H](N[C@@H](CC(C)C)C(=O)N[C@@H](Cc1ccccc1)C(=O)NC)P(=O)(O)O
30 | 1560 | CNC(=O)[C@H](Cc1ccccc1)NC(=O)[C@H](CC(C)C)N[C@@H](CC(C)C)P(=O)(O)O
